Measured values from the RNAGym collection of RNA variant scans (doi:10.1126/science.aae0568).
This sample holds only a part of the variants without activity.

B1: tRNA (parent)
chain: GUUCCGUUGGCGUAAUGGUAACGCGUCUCCCUCCUAAGGAGAAGACUGCGGGUUCGAGUCCCGUACGGAACG

Variants of: B1
Assay: yeast fitness relative to wild type (ratio to wild type); higher = fitter; tRNA-Arg(CCU), competitive growth, 37 C, YPD
Procedure, shortened: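 Variants of the tRNA-Arg(CCU) gene, chemically synthesised with a 3% per-site mutation rate at 69 sites, were placed at the native genomic locus in Saccharomyces cerevisiae. The pooled strains were competed in YPD at 37°C for 24 hours in six parallel replicates. Gene amplicons from the start population and from each end population were read by 100-nucleotide paired-end sequencing. Darwinian fitness relative to wild type came from changes in genotype frequencies; genotypes needed ≥ 100 starting reads, and estimates < 0.5 were set to 0.5.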
For A21G G25C C29A G58A, the yeast fitness was 0.54.
With C24G C30U C34A C60U the yeast fitness was at most 0.5.
Variant C29U A40U A65U has a yeast fitness of 0.584.
C49U G51A gave a yeast fitness of 0.737.
Work on C22A A37G C60G U64G yielded a yeast fitness of at most 0.5.
With C31A G48A A69C the yeast fitness was 0.678.
In the case of C4U G23C G39C G44A, the yeast fitness is reported as at most 0.5.
For U16C C62G, the yeast fitness was 0.717.
U8A U59A C66G A70C showed a yeast fitness of at most 0.5.
Variant C30A G44C U59A A69U has a yeast fitness of 0.65.
C4G A70C showed a yeast fitness of 1.08.
G10A A36C A45C gave a yeast fitness of 0.634.
Work on C5U U47C A57C yielded a yeast fitness of at most 0.5.
For U3G G18C G44A, the yeast fitness was at most 0.5.
Work on A42C C62G A65C yielded a yeast fitness of 0.544.
G18A G50A C61U gave a yeast fitness of at most 0.5.
For U2A A14U A21G C46G A57U C66U, the yeast fitness was 0.56.
With C4G U8C U16A A21C C24G A37U C49U C55U the yeast fitness was at most 0.5.
U2C C34G A45C A57C gave a yeast fitness of at most 0.5.
Variant C5A A40C A69U has a yeast fitness of 0.539.
Work on A20G G50C C60G yielded a yeast fitness of 0.634.
With G10A C27U the yeast fitness was 0.817.
U54C C60U showed a yeast fitness of 0.546.
A40U A43C G68A gave a yeast fitness of 0.605.
For G12A C22U, the yeast fitness was 0.873.
For C11G C46G G50C, the yeast fitness was 0.694.
G10A A20U C30A C62U gave a yeast fitness of at most 0.5.
C11G C24A A43C showed a yeast fitness of at most 0.5.
Variant C27A A43C C60A has a yeast fitness of at most 0.5.
In the case of U8G A20C U35C C49A C62A, the yeast fitness is reported as at most 0.5.
For A20C A37C G63A, the yeast fitness was at most 0.5.
Work on C4G U16C G44A G48A G50C yielded a yeast fitness of 0.511.
For C27U C33G A43G, the yeast fitness was at most 0.5.
C5A G12A U47A showed a yeast fitness of at most 0.5.
Work on U7G A15U yielded a yeast fitness of 0.592.
C11G A36U A45U G51C C55U showed a yeast fitness of at most 0.5.
Variant C22U G44C G63A has a yeast fitness of at most 0.5.
G6A A45C C46G C66U gave a yeast fitness of at most 0.5.
A20G A36C A45C G52A G67U gave a yeast fitness of at most 0.5.
A40C C46A C61G A69G gave a yeast fitness of at most 0.5.
For G18C G23C U53A A69C, the yeast fitness was at most 0.5.
G52A U64C showed a yeast fitness of 0.789.
Work on C4A C5A C60A yielded a yeast fitness of 0.671.
Work on A14G C29G A43U C46U yielded a yeast fitness of at most 0.5.
Work on U7C C11G G18A G44U A65C yielded a yeast fitness of at most 0.5.
For C31U G68U, the yeast fitness was 0.846.
Variant C24G A36G A40C C55G G63C has a yeast fitness of at most 0.5.
For A40C A42C G56A G67A, the yeast fitness was at most 0.5.
U2C G6A U16A showed a yeast fitness of 0.65.
Variant A37G G50C has a yeast fitness of 0.693.
C4G G18C C62G gave a yeast fitness of at most 0.5.
With C11A A21U C27A U35G the yeast fitness was at most 0.5.
With U2C U7A U35A G56A the yeast fitness was at most 0.5.
For A21G C27G C31G, the yeast fitness was 0.523.
Work on C60U A65C yielded a yeast fitness of 0.764.
Work on C11U C31A A42G yielded a yeast fitness of 0.525.
For G12A A14G C30G C46A G67U, the yeast fitness was at most 0.5.
With U7C A20G the yeast fitness was 0.819.
A45C C49A gave a yeast fitness of 0.603.
In the case of U8C G17A G41C A65C, the yeast fitness is reported as at most 0.5.
For C4U A20C, the yeast fitness was 1.03.
Variant G6C G41C C49G U54C U59G G63A C66U has a yeast fitness of at most 0.5.
For C31U A42C G44A A45U, the yeast fitness was 0.55.
C34U G58C C60U C66G gave a yeast fitness of at most 0.5.
G9C A45U C55G gave a yeast fitness of 0.533.
A21U C24U C27A U35C A37C A40U G67C showed a yeast fitness of at most 0.5.
In the case of C11U G38C U64G A70C, the yeast fitness is reported as at most 0.5.
For U8G C31U C33G U47A G50U, the yeast fitness was 0.608.
Variant G23A C30G C33G A36U C46G C55G has a yeast fitness of 0.589.
For G6C G52C C61A, the yeast fitness was at most 0.5.
For C5A U54C A70U, the yeast fitness was 0.532.
C5A U8C U35C G44A G48C C55G A69U gave a yeast fitness of at most 0.5.
Variant U3C U47C has a yeast fitness of 0.866.
U19A C49U G67A gave a yeast fitness of 0.666.
For C27G C66G, the yeast fitness was 0.579.
For U7G C30U G38A G50A G68C, the yeast fitness was at most 0.5.
G12A A57C A65C A70C gave a yeast fitness of at most 0.5.
Work on C34A A42U A69U yielded a yeast fitness of at most 0.5.
Variant A43G G51C A69U has a yeast fitness of at most 0.5.
C22G G51C G58A showed a yeast fitness of at most 0.5.
In the case of U3A C22G C29G C46U A70U, the yeast fitness is reported as at most 0.5.
With A15G A21G C34U G44A C61A A70C the yeast fitness was at most 0.5.
In the case of U13C C60G A69C, the yeast fitness is reported as at most 0.5.
U35C G67C showed a yeast fitness of 0.939.
For U3A U19A A70C, the yeast fitness was 0.812.
G18C C29G U47C gave a yeast fitness of at most 0.5.
U7G C22U C24G A65U C66U showed a yeast fitness of at most 0.5.
In the case of G51A A65C, the yeast fitness is reported as 0.75.
For C5U G9A C34U C46G C49U, the yeast fitness was 0.513.
With U8C U16C C29G the yeast fitness was at most 0.5.
C30A C49U A69U gave a yeast fitness of 0.682.
For A20G U26C A42U, the yeast fitness was 0.715.
Variant A20G C34A A36G C66U has a yeast fitness of at most 0.5.
Work on G12A C24G C33A A40C yielded a yeast fitness of at most 0.5.
With G12A A15G A65C A69C the yeast fitness was at most 0.5.
In the case of U26C G50U, the yeast fitness is reported as 0.733.
Work on U13C C31A yielded a yeast fitness of 0.901.
Variant U3G G48A has a yeast fitness of 0.856.
In the case of C22G G25C A37G A65U, the yeast fitness is reported as 0.576.
Work on G9C G68C A69C yielded a yeast fitness of at most 0.5.
Variant G6A A14C A20G A42U G56A G63C has a yeast fitness of at most 0.5.
Variant U13A U28C C33G G38A U64G has a yeast fitness of at most 0.5.
In the case of G9C G39A G68C A69C, the yeast fitness is reported as at most 0.5.
With U3C G9C C30G A43C the yeast fitness was at most 0.5.
With A20C C31U U53A the yeast fitness was at most 0.5.
G23A C31U C33G G63U gave a yeast fitness of at most 0.5.
U19C U47A showed a yeast fitness of 0.896.
For C27A A42C A57G, the yeast fitness was at most 0.5.
In the case of G9C U19C C24U C27A G68A, the yeast fitness is reported as at most 0.5.
C31G G38A showed a yeast fitness of 0.802.
For G6C A15U A42G A65G, the yeast fitness was at most 0.5.
G9A U19G A45G gave a yeast fitness of 0.528.
A37U G44A A70G showed a yeast fitness of at most 0.5.
C29G G50C showed a yeast fitness of 0.607.
For C5A U16A C62U, the yeast fitness was at most 0.5.
Variant U35G A45G has a yeast fitness of 0.669.
For C11A C27U A36G C49A, the yeast fitness was at most 0.5.
For U19G A21U C46U, the yeast fitness was 0.809.
Work on C30U C49U yielded a yeast fitness of 0.862.
In the case of G9C G10C C61U, the yeast fitness is reported as at most 0.5.
Variant C11U A15C G44A A65U has a yeast fitness of at most 0.5.
With U3G U13C C22A G25C C33U A69C the yeast fitness was at most 0.5.
For G50A U59C, the yeast fitness was 0.863.
For G39U C49A G58C, the yeast fitness was 0.646.
With U16C C22U G63A the yeast fitness was 0.545.
For C4G C29A C30U C62G U64A, the yeast fitness was at most 0.5.
In the case of C5G A21G U32C, the yeast fitness is reported as 0.63.
For U3C U26A, the yeast fitness was 0.856.
With G6C C22A C46A C61G A69G the yeast fitness was at most 0.5.
C5U A20G U47C gave a yeast fitness of at most 0.5.
Work on A42G C49U A70U yielded a yeast fitness of 0.711.
In the case of A14G C60G, the yeast fitness is reported as 0.507.
U53C A65U gave a yeast fitness of 0.788.
Variant C29U G58A has a yeast fitness of 1.02.
With C4U U26G G38U the yeast fitness was 0.508.
Work on C29A C46A A70G yielded a yeast fitness of at most 0.5.
For U26C C46A C61U G67A, the yeast fitness was at most 0.5.
A14C C30G A37G A45G G50A U59C G67C showed a yeast fitness of at most 0.5.
U19C C29U A57C G68C showed a yeast fitness of at most 0.5.
For A21G C33U U59A, the yeast fitness was at most 0.5.
G10A A40U G52C showed a yeast fitness of at most 0.5.
U7A C24U U54C A69U gave a yeast fitness of at most 0.5.
Variant U3A U19A has a yeast fitness of 1.02.
For A15U C33U U64G A70C, the yeast fitness was at most 0.5.
For G6A C22U C30G A36G C62U A65U, the yeast fitness was at most 0.5.
Work on G51A A57G A65G C66U yielded a yeast fitness of at most 0.5.
Variant U2A C5U A15G C34U G41C C55A has a yeast fitness of at most 0.5.
Work on U7G G10A C11G C27U A40U yielded a yeast fitness of 0.538.
U3G G48C G67A showed a yeast fitness of 0.683.
With G17C A20G U53G A70U the yeast fitness was at most 0.5.
A21C C24A U54A A70C showed a yeast fitness of at most 0.5.
With A14U U47A G67A the yeast fitness was at most 0.5.
With G12A C24U G58A U59A A65U the yeast fitness was at most 0.5.
Variant G6A G58A G68C has a yeast fitness of 0.649.
For U8A C29U G51C G67A, the yeast fitness was 0.536.
For G10A A45U G48A, the yeast fitness was at most 0.5.
G6A C34G showed a yeast fitness of 0.569.
C31G A40C gave a yeast fitness of 0.718.
G52A U59A showed a yeast fitness of 0.666.
Work on G39C G67C yielded a yeast fitness of 0.742.
With C33A A57U C66U the yeast fitness was 0.555.
With U13C U16A G17C C34U the yeast fitness was at most 0.5.
For U13G U19G A57G C62U, the yeast fitness was at most 0.5.
In the case of U2G C27G C33U G56A, the yeast fitness is reported as at most 0.5.
In the case of A14U G25C A45G A69U, the yeast fitness is reported as at most 0.5.
Variant C29A G48C has a yeast fitness of 0.613.
Variant C22G A45U U47A has a yeast fitness of at most 0.5.
